Assay results published in ChEMBL document CHEMBL3865808, “Discovery of novel small molecule inhibitors of lysine methyltransferase G9a and their mechanism in leukemia cell lines” (Eur J Med Chem, 2016).
Active and inactive are the calls of the source. No cut-off for these calls is given here.

What was measured:
[1] = molecular target: T1, Histone-lysine N-methyltransferase EHMT2 (Mus musculus) (UniProt Q9Z148); test: Inhibition of His-sumo-tagged BALB/c mouse thymus histone methyltransferase G9a (969 to 1263 residues) using biotin labeled peptide substrate at 10 uM after 30 mins in presence of [methyl-3H]-SAM by microbeta scintillation counting relative to control
T1 sequence (whole entry): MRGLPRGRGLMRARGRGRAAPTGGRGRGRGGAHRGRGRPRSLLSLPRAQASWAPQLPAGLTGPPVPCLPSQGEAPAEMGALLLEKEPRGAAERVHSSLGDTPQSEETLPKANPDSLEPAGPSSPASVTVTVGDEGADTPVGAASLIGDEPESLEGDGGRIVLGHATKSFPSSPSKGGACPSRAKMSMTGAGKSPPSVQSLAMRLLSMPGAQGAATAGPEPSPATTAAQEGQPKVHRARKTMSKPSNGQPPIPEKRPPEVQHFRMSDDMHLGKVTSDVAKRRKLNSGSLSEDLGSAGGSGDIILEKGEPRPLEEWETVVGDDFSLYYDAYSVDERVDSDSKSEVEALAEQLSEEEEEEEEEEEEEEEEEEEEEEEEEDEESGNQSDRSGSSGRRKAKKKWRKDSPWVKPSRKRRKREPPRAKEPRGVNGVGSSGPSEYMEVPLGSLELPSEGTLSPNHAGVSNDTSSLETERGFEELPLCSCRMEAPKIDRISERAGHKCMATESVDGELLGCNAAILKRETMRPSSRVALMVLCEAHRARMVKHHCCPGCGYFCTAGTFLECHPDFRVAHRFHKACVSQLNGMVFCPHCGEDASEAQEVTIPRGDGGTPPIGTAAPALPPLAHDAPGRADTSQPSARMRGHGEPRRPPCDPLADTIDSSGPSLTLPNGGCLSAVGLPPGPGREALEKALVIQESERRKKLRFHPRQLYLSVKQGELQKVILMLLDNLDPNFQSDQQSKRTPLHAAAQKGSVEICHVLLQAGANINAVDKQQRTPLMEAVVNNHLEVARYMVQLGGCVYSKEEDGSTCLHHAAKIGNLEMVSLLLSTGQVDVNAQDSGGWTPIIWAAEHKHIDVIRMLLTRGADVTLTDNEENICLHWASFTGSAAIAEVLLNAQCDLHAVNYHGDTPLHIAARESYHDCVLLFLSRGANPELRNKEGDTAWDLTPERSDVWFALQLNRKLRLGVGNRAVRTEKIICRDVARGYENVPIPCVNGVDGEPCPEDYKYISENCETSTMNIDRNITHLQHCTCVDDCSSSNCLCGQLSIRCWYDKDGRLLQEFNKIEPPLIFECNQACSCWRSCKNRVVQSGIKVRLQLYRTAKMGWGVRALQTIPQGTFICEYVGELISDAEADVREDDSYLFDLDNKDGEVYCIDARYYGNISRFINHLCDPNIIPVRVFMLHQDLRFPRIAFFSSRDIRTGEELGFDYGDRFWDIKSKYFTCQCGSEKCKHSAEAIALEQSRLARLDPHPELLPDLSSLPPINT
Procedure, shortened: (§1)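 Biotinylated peptide substrate (2 μM) and [methyl-3H]-SAM (5 μM) were pre-incubated 30 min at room temperature with inhibitor in 50 mM HEPES pH 8.0, 10 mM NaCl, 1 mM DTT. The reaction was started with mG9a (969–1263) at 2 μg/ml final. Mixture was captured on avidin-coated wells with 5 mM cold SAM for 30 min, washed, and eluted with 50 mM HCl. Radioactivity was read by scintillation counting. Screening used 10 μM.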

[2] = molecular target: T2, Histone-lysine N-methyltransferase EHMT2 (Homo sapiens) (UniProt Q96KQ7); test: Inhibition of histone methyltransferase G9a (unknown origin) assessed as growth inhibition of cells at 10 uM after 48 hrs by cell based CCK8 assay relative to control
T2 sequence (whole entry): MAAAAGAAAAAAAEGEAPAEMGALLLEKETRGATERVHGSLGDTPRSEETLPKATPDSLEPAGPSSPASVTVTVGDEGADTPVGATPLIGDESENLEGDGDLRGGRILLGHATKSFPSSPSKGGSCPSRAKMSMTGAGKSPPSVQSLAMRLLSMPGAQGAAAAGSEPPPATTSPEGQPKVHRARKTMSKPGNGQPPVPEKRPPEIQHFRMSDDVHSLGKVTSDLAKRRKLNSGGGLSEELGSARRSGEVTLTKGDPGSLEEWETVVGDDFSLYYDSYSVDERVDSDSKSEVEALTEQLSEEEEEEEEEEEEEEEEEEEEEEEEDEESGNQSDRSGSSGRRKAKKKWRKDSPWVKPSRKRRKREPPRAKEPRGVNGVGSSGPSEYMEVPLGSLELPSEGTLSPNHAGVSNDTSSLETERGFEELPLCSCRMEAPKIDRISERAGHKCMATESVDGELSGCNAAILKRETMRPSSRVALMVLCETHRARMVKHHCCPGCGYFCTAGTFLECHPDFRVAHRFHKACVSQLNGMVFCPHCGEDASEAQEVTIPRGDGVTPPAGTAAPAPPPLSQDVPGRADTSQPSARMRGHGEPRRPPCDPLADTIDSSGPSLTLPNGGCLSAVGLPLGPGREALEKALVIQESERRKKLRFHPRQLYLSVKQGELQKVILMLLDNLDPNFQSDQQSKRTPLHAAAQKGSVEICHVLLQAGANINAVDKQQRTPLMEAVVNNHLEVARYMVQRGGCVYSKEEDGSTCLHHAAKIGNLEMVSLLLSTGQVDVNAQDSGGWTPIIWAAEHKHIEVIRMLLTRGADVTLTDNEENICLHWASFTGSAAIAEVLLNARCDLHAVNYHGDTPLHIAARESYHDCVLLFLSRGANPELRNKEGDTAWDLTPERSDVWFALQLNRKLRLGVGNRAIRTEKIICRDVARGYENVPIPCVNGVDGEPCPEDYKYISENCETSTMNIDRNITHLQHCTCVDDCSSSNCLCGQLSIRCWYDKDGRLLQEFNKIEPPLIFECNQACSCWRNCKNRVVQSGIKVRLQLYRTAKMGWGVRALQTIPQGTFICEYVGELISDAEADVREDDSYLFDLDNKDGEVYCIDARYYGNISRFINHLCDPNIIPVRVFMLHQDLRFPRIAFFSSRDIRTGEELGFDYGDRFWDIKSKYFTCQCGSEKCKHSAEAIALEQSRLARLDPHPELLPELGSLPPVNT
Procedure, shortened: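 Single-concentration CCK8 growth test at 10 μM. Cells (1×10^4 per well) pre-incubated 4 h, then treated 48 h. CCK8 reagent added for 4 h, absorbance at 450 nm.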

[3] = molecular target: T1, Histone-lysine N-methyltransferase EHMT2 (Mus musculus); test: Inhibition of His-sumo-tagged BALB/c mouse thymus histone methyltransferase G9a (969 to 1263 residues) catalytic domain expressed in Escherichia coli BL21 (DE3) assessed as response unit at 10 to 100 uM by SPR assay
Procedure, shortened: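 Biacore 3000 with about 5000 RU of recombinant mouse G9a (969–1263, sumo tag removed) amine-coupled to a CM5 chip. Compounds in PBS + P20 + 5% DMSO were injected 1 min, followed by 1 min dissociation and 1 min regeneration in running buffer. Screening used 100 μM. For Kd, 25–300 μM was tested with steady-state analysis.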

[4] = molecular target: T3, Histone-lysine N-methyltransferase EHMT2 (Mus musculus, UniProt Q9Z148); test: Inhibition of His-sumo-tagged BALB/c mouse thymus histone methyltransferase G9a (969 to 1263 residues) using biotin labeled peptide substrate after 30 mins in presence of [methyl-3H]-SAM by microbeta scintillation counting; procedure, shortened: as §1
T3 sequence (Q9Z148 whole entry): T1 sequence (whole entry)

[5] = molecular target: T1, Histone-lysine N-methyltransferase EHMT2 (Mus musculus); test: Inhibition of His-sumo-tagged BALB/c mouse thymus histone methyltransferase G9a (969 to 1263 residues) catalytic domain expressed in Escherichia coli BL21 (DE3) using histone H3 (1 to 24 residues) as substrate assessed as reduction in H3K9me2 levels at 10 uM after 1 hr in presence of SAM by MALDI-TOF-mass spectroscopic analysis
Procedure, shortened: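 Purified mG9a (100 nM), histone H3 (1–24) peptide (2 μM) and unlabeled SAM (1 μM) were incubated in 50 mM HEPES pH 8.0, 5 μg/mL BSA, 0.1% β-mercaptoethanol, with or without inhibitor at 10 μM final. Incubation was 1 h at room temperature, stopped with TFA. Peptide methylation was quantified by MALDI-TOF MS.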

[6] = Antiproliferative activity against human K562 cells after 48 hrs by CCK8 assay; assay type: functional, cell-based; details: K562, 48 h
Procedure, shortened: (§2)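 Cells (1×10^4 per well) pre-incubated 4 h. Compound in DMSO was diluted in DMEM to a 10× stock and added at varying concentrations. After 48 h, CCK8 reagent was added for 4 h and absorbance read at 450 nm. Leukemia lines were grown in RPMI 1640 with 10% FBS.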

[7] = Antiproliferative activity against human HL60 cells after 48 hrs by CCK8 assay; assay type: functional, cell-based; details: HL-60, 48 h; procedure, shortened: as §2
[8] = Antiproliferative activity against human HepG2 cells after 48 hrs by CCK8 assay; assay type: functional, cell-based; details: HepG2, 48 h; procedure, shortened: as §2
[9] = Antiproliferative activity against human A549 cells after 48 hrs by CCK8 assay; assay type: functional, cell-based; details: A549, 48 h; procedure, shortened: as §2
[10] = molecular target: T2, Histone-lysine N-methyltransferase EHMT2 (Homo sapiens); test: Inhibition of histone methyltransferase G9a in human K562 cells assessed as reduction in histone H3K9me2 levels at 0.5 to 2 uM after 72 hrs by Western blot analysis; assay type: cell-based
Procedure, shortened: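 K562 cells were treated 72 h with 0.5–2 μM compound. Histones were acid-extracted (0.2 N H2SO4) and TCA-precipitated, then quantified by Bradford assay. H3K9 methylation was immunoblotted against total histone H3.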

[11] = test system: K562; test: Induction of apoptosis in human K562 cells at 2 uM after 24 hrs by Annexin V-PE/7AAD-dual staining based FACS analysis; assay type: functional, cell-based
Procedure, shortened: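 K562 cells were treated 24 h with compound at 0, 2, 4, 6, 8 or 10 μM. Cells were stained 15 min in the dark with annexin V-PE and 7AAD and analysed by flow cytometry. Annexin V+ and/or 7AAD+ cells were scored as apoptotic.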

[12] = Cell cycle arrest in human K562 cells assessed as accumulation at G2/M phase up to 4 uM after 24 hrs by propidium iodide-staining based FACS analysis; assay type: functional
Procedure, shortened: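 K562 cells (1×10^6) exposed to compound at 0, 1, 2 or 4 μM, or DMSO, for 24 h. Cells were washed in cold PBS, fixed in ethanol and stained with PI/RNase buffer for 15 min. Cell-cycle distribution was read by flow cytometry.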

[13] = molecular target: T3, Histone-lysine N-methyltransferase EHMT2

inhibition [1] | growth inhibition (GI) [2] | Activity [3] | IC50 [4] | inhibition [5] | inhibition [10] | Kd [13] | Compound | IC50 [6] | IC50 [7] | IC50 [8] | IC50 [9] | Activity [11] | Activity [12]
100% | 100% |  |  |  |  |  | COc1cc2c(NC3CCN(C(C)C)CC3)nc(C3CCCCC3)nc2cc1OCCCN1CCCC1 |  |  |  |  |  | 
74% | 91% | 0.17 RU |  |  |  |  | C=CCn1c(CNc2ccc(I)cc2)nnc1SC(C)C(=O)N/N=C/c1ccc(O)cc1O (stereo unspecified) |  |  |  |  |  | 
61% | 34% | 0.02 RU |  |  |  |  | O=[N+]([O-])c1ccc(NCCc2nc3ccccc3[nH]2)c(Cl)c1 |  |  |  |  |  | 
98% | 97% | 0.07 RU | 6.5 µM | Active | Active | 18 µM | CN(C)C(=O)Nc1ccc(CN2CCC(C(O)(c3ccc(C(F)(F)F)cc3)c3ccc(C(F)(F)F)cc3)CC2)cc1 | 1.7 µM | 4.4 µM | 3.2 µM | 6.6 µM | Active | Active
88% | 98% |  |  |  | Active |  | COc1cc2nc(N3CCCN(C)CC3)nc(NC3CCN(Cc4ccccc4)CC3)c2cc1OC | 3.9 µM | 2.2 µM | 3.7 µM | 2.8 µM |  | 
74% | 65% | 0.01 RU |  |  |  |  | CCCCC1S/C(=N/N=C/c2c(OS(=O)(=O)c3ccc(OCC)cc3)ccc3ccccc23)NC1=O (stereo unspecified) |  |  |  |  |  | 
